Measurements reported in article PMC10546485 (Journal of medicinal chemistry, 2022).

What was measured:
[1] = system: mouse opioid μ receptor expressed in CHO cell lines; assay: In vitro competitive radioligand binding assay, MOR; conditions: ratio of Ki values
Method in brief: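 CHO membranes (30 μg) expressing mouse μ or κ, or human δ, opioid receptor were incubated with radioligand and varied test compound in TME (pH 7.4) for 1.5 h at 30 °C, then filtered. Nonspecific binding was defined with 5 μM naltrexone, U50,488 or SNC80.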

[2] = target: human δ opioid receptor expressed in CHO cell lines (Homo sapiens, UniProt P41143); assay: In vitro competitive radioligand binding assay, DOR; conditions: ratio of Ki values
[3] = target: DOR (DOR-CHO membrane protein) (Homo sapiens, UniProt P41143); assay: DOR [35S]-GTPγS functional assay; type: biochemical
patients = conditions: long-term study; cited from earlier work
[4] = male rats, after oral administration; cited from earlier work
gastrointestinal transit = conditions: MNTX intraperitoneally, morphine 5 mg/kg s.c.; cited from earlier work
male Swiss Webster mice = assay: Carmine red dye assay; type: in vivo, mouse; conditions: test compound 10 mg/kg oral gavage, morphine 5 mg/kg
Method in brief: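 Male Swiss Webster mice (5–8 wk, 25–35 g), 5–6 per group, housed singly. Test compound 10 mg/kg or vehicle given p.o. 5 min before morphine 5 mg/kg injection. Twenty min after morphine, 0.2 mL 6% carmine red in 0.5% CMC/ddH₂O given p.o. Time to first red pellet recorded, 6 h cut-off. One-way ANOVA with corrected Dunnett test.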

CYP3A4 = conditions: cited from earlier work

human δ opioid receptor expressed in CHO cell lines, sequence (P41143 whole entry): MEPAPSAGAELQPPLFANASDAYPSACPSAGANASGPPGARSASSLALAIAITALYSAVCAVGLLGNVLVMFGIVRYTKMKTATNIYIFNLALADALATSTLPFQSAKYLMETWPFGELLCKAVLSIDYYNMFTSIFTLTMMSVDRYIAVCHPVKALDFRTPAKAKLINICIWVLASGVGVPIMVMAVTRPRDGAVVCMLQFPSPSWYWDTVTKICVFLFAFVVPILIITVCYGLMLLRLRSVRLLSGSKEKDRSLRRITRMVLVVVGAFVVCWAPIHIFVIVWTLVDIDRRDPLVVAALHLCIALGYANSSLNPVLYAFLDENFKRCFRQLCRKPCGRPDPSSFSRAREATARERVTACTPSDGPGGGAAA
DOR (DOR-CHO membrane protein), sequence (P41143 whole entry): as above

Question: For O=C(Cc1cc[nH]n1)N[C@H]1CC[C@@]2(O)[C@H]3Cc4ccc(O)c5c4[C@@]2(CCN3CC2CC2)[C@H]1O5 [Compound 2, 17-Cyclopropylmethyl-3,14β-dihydroxy-4,5α-epoxy-6α-(3′-pyrazolylacetamido)morphinan], which “selectivity for the MOR over both the KOR and DOR” value [1] is on record?
Answer: Its value is “at least a hundred-fold”.

Question: Which “selectivity for the MOR over both the KOR and DOR” value [1] does the source give for O=C(Cc1cn[nH]c1)N[C@H]1CC[C@@]2(O)[C@H]3Cc4ccc(O)c5c4[C@@]2(CCN3CC2CC2)[C@H]1O5 [Compound 5, 17-Cyclopropylmethyl-3,14β-dihydroxy-4,5α-epoxy-6α-(4′-pyrazolylacetamido)morphinan] here?
Answer: Its value is “at least a hundred-fold”.

Question: Which δ/μ selectivity [2] does the source give for O=C(Cc1cc[nH]n1)N[C@@H]1CC[C@@]2(O)[C@H]3Cc4ccc(O)c5c4[C@@]2(CCN3CC2CC2)[C@H]1O5 [Compound 14, 17-Cyclopropylmethyl-3,14β-d/hydroxy-4,5α-epoxy-6β-(3′-pyrazolylacetamldo)morphinan] here?
Answer: Its δ/μ selectivity is “hundreds-fold”.

Question: Which δ/μ selectivity [2] does the source give for O=C(CCc1cc[nH]n1)N[C@@H]1CC[C@@]2(O)[C@H]3Cc4ccc(O)c5c4[C@@]2(CCN3CC2CC2)[C@H]1O5 [Compound 15] here?
Answer: Its δ/μ selectivity is “hundreds-fold”.

Question: For O=C(N[C@@H]1CC[C@@]2(O)[C@H]3Cc4ccc(O)c5c4[C@@]2(CCN3CC2CC2)[C@H]1O5)c1cnc[nH]1 [Compound 19, 17-Cyclopropylmethyl-3,14β-dlhydroxy-4,5α-epoxy-6β-(5′-imldazolylcarboxamldo)morphinan], which EC50 [3] is on record?
Answer: The EC50 was 19.1 ± 5.91 nM.

Question: With O=C(N[C@@H]1CC[C@@]2(O)[C@H]3Cc4ccc(O)c5c4[C@@]2(CCN3CC2CC2)[C@H]1O5)c1ncc[nH]1 [Compound 22, 17-Cyclopropylmethyl-3,14β-dihydroxy-4,5α-epoxy-6β-(2′-imidazolylcarboxamido)morphinan] as the compound, how does the δ/μ selectivity [2] read?
Answer: Its δ/μ selectivity is “hundreds-fold”.

Question: For O=C(Cc1ncc[nH]1)N[C@@H]1CC[C@@]2(O)[C@H]3Cc4ccc(O)c5c4[C@@]2(CCN3CC2CC2)[C@H]1O5 [Compound 23, 17-Cyclopropylmethyl-3,14β-dihydroxy-4,5α-epoxy-6β-(2′-imidazolylacetamido)morphinan], which δ/μ selectivity [2] is on record?
Answer: Its δ/μ selectivity is “hundreds-fold”.

Question: Which results are given for C[N@+]1(CC2CC2)CC[C@]23c4c5ccc(O)c4O[C@H]2C(=O)CC[C@@]3(O)[C@H]1C5 [MNTX, methylnaltrexone]?
Answer: cardiac-related adverse event, share of patients (patients): less than 1%; oral bioavailability [4]: < 1%; block of the antitransit effects of morphine (gastrointestinal transit): effective; reversal of the inhibitory effects of morphine on GI motility (male Swiss Webster mice): no blockage was observed

Question: Which “substrate of CYP3A4” value (CYP3A4) does the source give for CC(C)(NC(=O)C1=C(O)[C@@H]2Oc3c(O)ccc4c3[C@@]23CCN(CC2CC2)[C@H](C4)[C@]3(O)C1)c1nc(-c2ccccc2)no1 [naldemedine] here?
Answer: The value was “substrates”.

Question: Which “substrate of CYP3A4” value (CYP3A4) does the source give for C=CCN1CC[C@]23c4c5ccc(O)c4O[C@H]2[C@@H](OCCOCCOCCOCCOCCOCCOCCOC)CC[C@@]3(O)[C@H]1C5 [naloxegol] here?
Answer: Its value is “substrates”.
